Measurements collected from several papers.
Each line is one published result; the experiments were not run side by side.
Target: Mitogen-activated protein kinase 8 (MAPK8, Homo sapiens, UniProt P45983)

SMILES | assay | setting | measurement | value
Cc1sc(C(=O)NC2COC2)cc1-n1cc(NC(=O)Nc2c(F)cccc2Cl)cn1 | enzyme activity, inhibitor | 10 µM | remaining activity | 76.3%
N#CC1c2c([nH]c3c(Cl)c(Cl)ccc23)C(=O)NC12CCCCC2 (racemic) | thermal stability, DSF | 10 µM | ΔTm | 1.8 °C
C=CC(=O)Nc1cc(Nc2nccc(Nc3cc(Cl)c(F)cc3C(C)(C)O)n2)c(OC)cc1N1CC[C@@H](N(C)C)C1 | enzyme activity, inhibitor | 1 µM | inhibition | -3%
CN1CCC2(CC1)NC(=O)c1c(c3ccc(Cl)c(Cl)c3n1C)C2C#N (racemic) | thermal stability, DSF | 10 µM | ΔTm | 0 °C
COc1cc2ncnc(Nc3ccc(Oc4ccccc4)cc3C)c2cc1OC | enzyme activity, inhibitor | 1 µM | inhibition | 1%
Cc1cnc(NC2CCOCC2)nc1-n1cnc(C(=O)NC(CN)c2cc(F)cc(Cl)c2)c1 (centres unmarked) | enzyme activity, inhibitor, radiometric | 1 µM | remaining activity | 56%
CC(C)(C)c1nc(-c2cccc(NS(=O)(=O)c3c(F)cccc3F)c2F)c(-c2ccnc(N)n2)s1 | enzyme activity, inhibitor, radiometric | 1 µM | remaining activity | 89%
C[C@@H]1CN(c2cc(-c3nn(C)c4ccc(OC5(C)CC5)cc34)ncn2)C[C@H](C)O1 | cell-free assay, competition with immobilised ligand | 1 µM | remaining binding | 82%
Cn1c2c(c3ccc(Cl)c(Cl)c31)C(C#N)C(C)(C)NC2=O (centres unmarked) | thermal stability, DSF | 10 µM | ΔTm | 1.3 °C
O=C1NC(=O)c2cc(Nc3ccc(F)cc3)c(Nc3ccc(F)cc3)cc21 | cell-free assay | 0.5 µM | remaining signal | 91.4%
c1ccc(N2CCN(Cc3nc4ccccc4[nH]3)CC2)nc1 | binding, competition with immobilised ligand | 1 µM | remaining binding | 100%
CCN(CC)CCNC(=O)c1c(C)[nH]c(/C=C2\C(=O)Nc3ccc(F)cc32)c1C | cell-free assay | 0.5 µM | remaining signal | 91.8%
FC(F)c1nc2ccccc2n1-c1nc(N2CCOCC2)nc(N2CCOCC2)n1 | enzyme activity, inhibitor | 10 µM | remaining activity | 93%
CO[C@@H](C)c1c(Nc2ccc([C@@H](N(C)C(=O)C3CCS(=O)(=O)CC3)C(F)(F)F)cc2)cnc2cc(Cl)nn12 | cell-free assay, competition with immobilised ligand | 1 µM | remaining binding | 69%
CN1CC(Oc2cnc(C#N)cc2-c2ccn3nc(NC(=O)C4CC4)cc3c2)C1 | enzyme activity, inhibitor | 1 µM | inhibition | -4%
FC(F)(F)Oc1cccc(-c2cnc3ccc(-c4ccncc4)nn23)c1 | enzyme activity, inhibitor, radiometric | 1 µM | activity vs control | 91%
Nc1nc(Nc2ccccc2)sc1C(=O)c1c(F)cccc1F | enzyme activity, inhibitor | 10 µM | remaining activity | 75%
CC(=O)C1=C(C)N(c2cccc(C(F)(F)F)c2)C(=O)N[C@@H]1c1ccc(C#N)nc1 | cell-free assay, competition with immobilised ligand | 1 µM | remaining binding | 100%

SMILES | assay | setting | measurement | value
CCN1CCC2(CC1)NC(=O)c1c(c3ccc(Cl)c(Cl)c3n1C)C2C#N (racemic) | thermal stability, DSF | 10 µM | ΔTm | 0.6 °C
COc1cc(Cl)c(C(=O)N[C@@H](CN[C@H]2CC[C@@H](N)CC2)Cc2ccc(C#N)cc2)cc1-c1ccc(CN[C@H](C)c2ccc(C)cc2)o1 | enzyme activity, inhibitor | 1 µM | remaining activity | 100%
CSc1nc(C)c(-c2ccnc(Nc3ccc(N4CCOCC4)cc3)c2)[nH]1 | enzyme activity, inhibitor | 10 µM | inhibition | 88.6%
CN(c1ccnc(CNc2nc(Nc3ccc4c(c3)CC(=O)N4)ncc2C(F)(F)F)n1)S(C)(=O)=O | cell-free assay, competition with immobilised ligand | 1 µM | remaining binding | 65%
CN(C)C1CCN(CC#Cc2nn(C3CCCC3)c3nc(NCc4ccccc4)ncc23)C1 (centres unmarked) | enzyme activity, inhibitor, FRET | 1 µM | inhibition | 5%
Cn1c2c(Cl)c(Cl)ccc2c2cn[nH]c(=O)c21 | thermal stability, DSF | 10 µM | ΔTm | -0.3 °C
CCCS(=O)(=O)Nc1ccc(F)c(C(=O)c2c[nH]c3ncc(-c4ccc(Cl)cc4)cc23)c1F | enzyme activity, inhibitor | 1 µM | inhibition | < 10%
CNCc1ccc(-c2cc(-c3nc(-c4ccc(S(=O)(=O)C(C)C)cc4)cnc3N)on2)cc1 | enzyme activity, inhibitor | 2 µM | inhibition | 8%
COc1cc(Nc2cnc(C#N)c(O[C@H](C)CN(C)C)n2)ncc1-c1cnn(C)c1 | enzyme activity, inhibitor, radiometric | 1 µM | remaining activity | 104%
CC(C)(O)[C@H]1CC[C@H](Nc2ccc3ncc(-c4cccc(C(F)(F)F)c4)n3n2)CC1 | enzyme activity, inhibitor | 1 µM | remaining activity | 107%
CC1=C(C#N)[C@@H](c2ccc3[nH]nc(C)c3c2)C(C#N)=C(c2ccc(Cl)cc2)N1 | cell-free assay, competition with immobilised ligand | 1 µM | remaining binding | 65.2%
Nc1ncnc2occ(-c3ccc(NC(=O)Nc4cc(C(F)(F)F)ccc4F)cc3)c12 | cell-free assay, inhibitor | 20 µM | remaining signal | 11%
Cc1ccc(C(=O)NCc2ccsc2)cc1C#Cc1cn(C(C)C)c2ncnc(N)c12 | enzyme activity, inhibitor | 1 µM | activity vs control | 103%
CC1=C(C#N)C(c2ccc3c(c2)c(NC(=O)c2ccccc2C)nn3C)C(C#N)=C(C)N1 | cell-free assay, competition with immobilised ligand | 1 µM | remaining binding | 88%
COc1cc(-c2cc(-c3ccc(N4CCNCC4)cc3)cnc2C)cc(OC)c1OC | enzyme activity, inhibitor | 1 µM | inhibition | 2%
CCOCCn1cc(C(=O)Nc2ccc(-n3nc(-c4cccnc4)cc3C(F)(F)F)cn2)ccc1=O | cell-free assay, competition with immobilised ligand | 1 µM | remaining binding | 72%
N#CC(c1ccnc(NCCc2cccnc2)n1)c1nc2ccccc2s1 (centres unmarked) | enzyme activity, inhibitor | 0.5 µM | remaining activity | 87.6%
